From ChEMBL document CHEMBL1154425, “Histatin-derived monomeric and dimeric synthetic peptides show strong bactericidal activity towards multidrug-resistant Staphylococcus aureus in vivo” (Antimicrob Agents Chemother, 2007)
Positions of bridges follow the written chain, without caps; N, C: chain ends. Residues, ends and D or L forms follow the SMILES beside them. Chains are numbered I, II in the order given.

Legend:
[1] = Ratio of drug level in infected thigh muscle to contralateral noninfected thigh muscle in multidrug-resistant Staphylococcus aureus 2141 infected Swiss mouse administered as [99m]technetium-radiolabeled peptide; assay type: ADME, tissue-based; details: in vivo
Outline: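 99mTc-labelled peptides (2 to 5 MBq) injected intravenously into infected mice. Scintigraphic imaging at intervals. Ratio = accumulation in infected thigh muscle (target) over contralateral noninfected thigh muscle (nontarget).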

[2] = test system: Staphylococcus aureus; assay: Bactericidal activity against multidrug-resistant Staphylococcus aureus 2141 isolate infected iv dosed Swiss mouse assessed per gram of infected soft tissue after 24 hrs; assay type: functional
Outline: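 Mice infected with 0.1 ml saline containing 0.5 to 2.0 × 10^7 CFU. After 18 h, various peptide amounts given intravenously. Mice kept another 24 h, then sacrificed and viable bacteria counted. LC50 = μmol/g infected tissue cutting viable counts by 50% versus untreated mice. Means from at least three animals per peptide concentration.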

[3] = test system: Staphylococcus aureus; assay: Bactericidal activity against Staphylococcus aureus ATCC 25923 after 2 hrs; assay type: functional; details: ATCC 25923, 2 h
Outline: (§1)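 1 × 10^6/ml bacteria in phosphate buffer with 1% (wt/vol) tryptic soybean broth exposed to various peptide amounts, 2 h at 37°C. Viable counts on DST plates. LC50 = concentration (μM) cutting viable bacteria by 50% versus no-peptide incubations. Means from at least three independent experiments.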

[4] = test system: Staphylococcus aureus; assay: Bactericidal activity against multidrug-resistant Staphylococcus aureus 2141 isolate after 2 hrs; assay type: functional; outline: as §1

| Structure (SMILES) | Ratio [1] | LC50 [2] | LC50 [3] | LC50 [4] |
| --- | --- | --- | --- | --- |
| C[C@H](N)C(=O)N[C@@H](CCCCN)C(=O)N[C@@H](CCCNC(=N)N)C(=O)N[C@@H](Cc1c[nH]cn1)C(=O)N[C@@H](Cc1c[nH]cn1)C(=O)NCC(=O)N[C@@H](Cc1ccc(O)cc1)C(=O)N[C@@H](CCCCN)C(=O)N[C@@H](CCCNC(=N)N)C(=O)N[C@@H](CCCCN)C(=O)N[C@@H](Cc1ccccc1)C(=O)N[C@@H](Cc1c[nH]cn1)C(=O)O (H-AKRHHGYKRKFH-OH) | 1.8 |  |  |  |
| C[C@H](N)C(=O)N[C@@H](CCCCN)C(=O)N[C@@H](CCCNC(=N)N)C(=O)N[C@@H](Cc1cnc[nH]1)C(=O)N[C@@H](Cc1cnc[nH]1)C(=O)NCC(=O)N[C@@H](Cc1ccc(O)cc1)C(=O)N[C@@H](CCCCN)C(=O)N[C@@H](CCCNC(=N)N)C(=O)N[C@@H](CCCCN)C(=O)N[C@@H](Cc1ccccc1)C(=O)N[C@@H](Cc1cnc[nH]1)C(=O)O (H-AKRHHGYKRKFH-OH) |  | 3 µmol/g | 12.5 µM | 18.6 µM |
| C[C@H](N)C(=O)N[C@@H](CCCCN)C(=O)N[C@@H](CCCNC(=N)N)C(=O)N[C@@H](Cc1cnc[nH]1)C(=O)N[C@@H](Cc1cnc[nH]1)C(=O)NCC(=O)N[C@@H](Cc1ccc(O)cc1)C(=O)N[C@@H](CCCCN)C(=O)N[C@@H](CCCNC(=N)N)C(=O)N[C@@H](CCCCN)C(=O)N[C@@H](Cc1ccccc1)C(=O)N[C@@H](Cc1cnc[nH]1)C(=O)NCCCC[C@H](NC(=O)[C@H](Cc1cnc[nH]1)NC(=O)[C@H](Cc1ccccc1)NC(=O)[C@H](CCCCN)NC(=O)[C@H](CCCNC(=N)N)NC(=O)[C@H](CCCCN)NC(=O)[C@H](Cc1ccc(O)cc1)NC(=O)CNC(=O)[C@H](Cc1cnc[nH]1)NC(=O)[C@H](Cc1cnc[nH]1)NC(=O)[C@H](CCCNC(=N)N)NC(=O)[C@H](CCCCN)NC(=O)[C@H](C)N)C(N)=O (I: H-AKRHHGYKRKFHK-NH2 / II: H-AKRHHGYKRKFH; amide I:13-II:C) [listing 1 of 2 here] | 1.8 |  |  |  |
| C[C@H](N)C(=O)N[C@@H](CCCCN)C(=O)N[C@@H](CCCNC(=N)N)C(=O)N[C@@H](Cc1cnc[nH]1)C(=O)N[C@@H](Cc1cnc[nH]1)C(=O)NCC(=O)N[C@@H](Cc1ccc(O)cc1)C(=O)N[C@@H](CCCCN)C(=O)N[C@@H](CCCNC(=N)N)C(=O)N[C@@H](CCCCN)C(=O)N[C@@H](Cc1ccccc1)C(=O)N[C@@H](Cc1cnc[nH]1)C(=O)NCCCC[C@H](NC(=O)[C@H](Cc1cnc[nH]1)NC(=O)[C@H](Cc1ccccc1)NC(=O)[C@H](CCCCN)NC(=O)[C@H](CCCNC(=N)N)NC(=O)[C@H](CCCCN)NC(=O)[C@H](Cc1ccc(O)cc1)NC(=O)CNC(=O)[C@H](Cc1cnc[nH]1)NC(=O)[C@H](Cc1cnc[nH]1)NC(=O)[C@H](CCCNC(=N)N)NC(=O)[C@H](CCCCN)NC(=O)[C@H](C)N)C(N)=O (I: H-AKRHHGYKRKFHK-NH2 / II: H-AKRHHGYKRKFH; amide I:13-II:C) [listing 2 of 2 here] |  | 3 µmol/g | 49.8 µM | 38.9 µM |
